Assays:
Encapsulation = type: physicochemical; details: estimated from FITC signals of supernatants of broken minus un-broken NPs
Method in brief: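 PLGA (5 mg/mL in acetonitrile) containing FITC-labelled peptide was injected at 2 mL/min into 0.1% PVA and stirred 48 h. Particles were washed three times (15,000 rpm, 10 min) and freeze-dried. 1 mg NPs was disrupted in 50% DMSO/0.5% SDS/0.1 M NaOH for 1 h. FITC was read at 488/520 nm against a free-peptide calibration line. Surface-adsorbed fraction = broken minus unbroken supernatant signal. Triplicate.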

[1] = In vitro release from PLGA-NPs; type: physicochemical; details: 1 mg NPs in 1.5 mL PBS pH 7.2, 37 °C, FITC fluorescence, triplicate

Substance	peptide adsorbed on the external surface of NPs (Encapsulation)	peptide released from PLGA-NPs at 0.5 h [1] [%]
βAla-G-βAla-QL-PEG-AAFAARA [Ctrl PEG]	~ 63%	–
βAla-G-βAla-QL-PEG-AAFAARAV [Ctrl PEG-Val]	–	100

Reference: article PMC11268778 (International Journal of Nanomedicine, 2024)
